Laboratory results from paper PMC8099784 (Redox Biology, 2021).
Where two headings read alike, the source gives them in different places. Peptide text beside a SMILES is read from it. * marks the point of attachment. Cbz = O=C(OCc1ccccc1)*; CH2F = FC*

What was measured:
[1] = tested on: HepG2; experiment: MTT cell viability assay, HepG2 cells; type: cell-based, human; conditions: for effect on 23-induced cell morphological changes and cell viability: HepG2, 10 μM pretreated 1 h; for effect of caspase inhibitors on the effects of 23 on cell viability: HepG2, pretreated 2 h (Z-VAD-FMK 10 μM, Ac-DEVD-CHO 50 μM, Z-LEHD-FMK TFA 20 μM)
Method in brief: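 HepG2 at 5 × 10^3 cells/well, overnight, in RPMI 1640 with 10% FBS. Dose series for 24 h, or 2.5 μM for 24 h after pretreatment: MitoQ 1 μM for 1 h; Fer-1, DFO or Z-VAD-FMK 10 μM for 1 h; or Z-VAD-FMK 10 μM, Ac-DEVD-CHO 50 μM or Z-LEHD-FMK 20 μM for 2 h. MTT 4 h, DMSO, 570 nm. Morphology imaged by inverted microscopy.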

[2] = tested on: 7860; experiment: MTT cell viability assay, 7860 cells; type: cell-based, human
Method in brief: (§1)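 Cells kept in RPMI 1640 with 10% FBS and penicillin/streptomycin at 37 °C, 5% CO2. Seeded at 5 × 10^3 cells/well overnight, exposed to a concentration series for the stated time. MTT (5 mg/mL) added for 4 h, crystals dissolved in DMSO, absorbance read at 570 nm. Normalized to DMSO vehicle; three independent runs; IC50 by curve fitting.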

[3] = tested on: HBE; experiment: MTT cell viability assay, HBE normal lung cells; type: cell-based, human; conditions: read-out: IC50 (μM) HBE
Method in brief: as §1

[4] = tested on: A549; experiment: MTT cell viability assay, A549 cells; type: cell-based; conditions: Homo sapiens, A549, read-out: IC50 (μM) A549
Method in brief: as §1

[5] = biological target: T1, Human Prdx II (Homo sapiens, UniProt P32119); experiment: Peroxidase activity of recombinant Prdx II; type: biochemical; conditions: Amplex Red probe, Fig. 4I
T1 sequence (P32119 1-198): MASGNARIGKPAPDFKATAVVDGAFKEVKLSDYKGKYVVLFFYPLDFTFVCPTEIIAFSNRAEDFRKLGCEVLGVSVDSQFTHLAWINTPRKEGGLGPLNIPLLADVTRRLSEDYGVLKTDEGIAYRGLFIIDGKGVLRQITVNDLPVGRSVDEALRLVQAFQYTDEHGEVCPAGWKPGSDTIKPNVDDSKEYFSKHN
Method in brief: (§2)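 Human Prdx I or II cloned in pET28a, expressed in E. coli BL21, purified. In 50 mM sodium phosphate pH 7.4, enzyme (30 μM solution) preincubated with compound 30 min at RT. H2O2 (10 μM solution) added for 10 min, then Amplex Red (50 μM solution) with HRP (1 U/mL solution) for 10 min. Fluorescence ex 535/em 595 nm; n = 3.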

[6] = biological target: T2, Human Prdx I (Homo sapiens, UniProt Q06830); experiment: Peroxidase activity of recombinant Prdx I; type: biochemical; conditions: Amplex Red probe, Fig. 4H
T2 sequence (Q06830 1-199): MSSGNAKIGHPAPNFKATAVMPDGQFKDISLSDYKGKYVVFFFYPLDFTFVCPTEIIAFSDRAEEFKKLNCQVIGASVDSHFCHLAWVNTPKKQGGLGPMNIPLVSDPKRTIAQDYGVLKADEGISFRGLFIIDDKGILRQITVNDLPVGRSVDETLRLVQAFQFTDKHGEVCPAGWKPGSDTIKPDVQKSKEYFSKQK
Method in brief: as §2

[7] = tested on: A2780; experiment: MTT cell viability assay, A2780 cells; type: cell-based; conditions: Homo sapiens, A2780, read-out: IC50 (μM) A2780
Method in brief: as §1

[8] = tested on: HepG2 cells; experiment: C11-BODIPY lipid peroxidation assay, HepG2; type: cell-based, human; conditions: HepG2, 10 μM pretreated 1 h, then 2.5 μM 23 for 24 h
Method in brief: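 HepG2, 1.6 × 10^5 cells/well. Treated at 1.25, 2.5 or 5 μM for 24 h, or 2.5 μM for 0–24 h; some wells pretreated 1 h with Fer-1, DFO or Z-VAD-FMK (each 10 μM). Trypsinized cells stained in PBS with 1.5 μM C11-BODIPY, 15 min, 37 °C; FL1 flow cytometry. Mean ± SD, n = 3.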

[9] = tested on: HepG2 cells; experiment: ROS detection by DCFH-DA, HepG2; type: cell-based, human; conditions: then 2.5 μM 23 for 24 h
Method in brief: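 Cells seeded at 1.6 × 10^5 per well and exposed to treatment; HepG2 variants used MitoQ 1 μM for 1 h or a caspase-inhibitor pretreatment before 2.5 μM for 24 h. Trypsinized cells incubated 30 min in PBS with 10 μM DCFH-DA. Green fluorescence read on the FL1 flow-cytometry channel.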

[10] = tested on: HepG2 cells; experiment: Mitochondrial membrane potential; type: cell-based, human; conditions: HepG2, 10 μM pretreated 2 h, then 2.5 μM 23 for 24 h
Method in brief: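 Cells seeded at 1.6 × 10^5 per well and exposed to treatment. Loaded with JC-1 for 1 h at 37 °C, washed twice in PBS, then held in serum-free medium. Red/green fluorescence ratio measured by flow cytometry.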

N.N.[Cl][Pt][Cl] [Cisplatin]
IC50 ([1]; read-out: IC50 (μM) HepG2, cytotoxicity, MTT, mean ± SD): 8.5 ± 0.4 µM | IC50 ([2]; read-out: IC50 (μM) 7860, cytotoxicity, MTT, mean ± SD): 13.5 ± 1.3 µM | IC50 ([3]; cytotoxicity, MTT, normal lung cell line, mean ± SD): 9.2 ± 1.4 µM

C=C1C(=O)[C@]23C[C@H]1C[C@H](OC(C)=O)[C@H]2[C@]1(C)[C@@H](OC(C)=O)C[C@H](O)C(C)(C)[C@H]1C(=O)[C@@H]3OC(C)=O [Adenanthin]
IC50 [4]: 8.5 ± 1 µM | peroxidase activity of recombinant Prdx II [5]: effectively inhibited | IC50 ([1]; Homo sapiens, HepG2, read-out: IC50 (μM) HepG2): 7.3 ± 0.8 µM | IC50 ([2]; Homo sapiens, 786-0, read-out: IC50 (μM) 7860): 5.5 ± 0.6 µM | IC50 ([3]; Homo sapiens, HBE): 7.7 ± 1.1 µM | peroxidase activity of recombinant Prdx I [6]: effectively inhibited | IC50 [7]: 5.4 ± 0.9 µM

CCOC(=O)c1ccc(NC2CCCCC2)c(N)c1 [Fer-1]
effect on 23-induced cell morphological changes and cell viability ([1]; then 2.5 μM 23 for 24 h, MTT): markedly blocked | effect on 23-induced lipid peroxidation [8]: attenuated

COC1=C(OC)C(=O)C(CCCCCCCCCC[P+](c2ccccc2)(c2ccccc2)c2ccccc2)=C(C)C1=O [MitoQ]
effect on 23-induced cell viability inhibition ([1]; HepG2, pretreated 1 μM 1 h, then 2.5 μM 23 for 24 h, MTT): reversed | effect on 23-induced ROS accumulation ([9]; HepG2, pretreated 1 μM 1 h): reversed

CC(=O)N[C@@H](CC(=O)O)C(=O)N[C@@H](CCC(=O)O)C(=O)N[C@H](C(=O)N[C@H](C=O)CC(=O)O)C(C)C [Ac-DEVD-CHO]
effect of caspase inhibitors on the effects of 23 on cell viability ([1]; then 2.5 μM 23 for 24 h): partially reversed

CC(=O)N(O)CCCCCNC(=O)CCC(=O)N(O)CCCCCNC(=O)CCC(=O)N(O)CCCCCN [DFO]
effect on 23-induced cell morphological changes and cell viability ([1]; then 2.5 μM 23 for 24 h, MTT): markedly blocked | effect on 23-induced lipid peroxidation [8]: attenuated

COC(=O)CC[C@H](NC(=O)[C@H](CC(C)C)NC(=O)OCc1ccccc1)C(=O)N[C@@H](Cc1cnc[nH]1)C(=O)N[C@@H](CC(=O)OC)C(=O)CF.O=C(O)C(F)(F)F [Z-LEHD-FMK TFA] (Cbz-LE(OMe)HD(OMe)-CH2F)
effect of caspase inhibitors on the effects of 23 on cell viability ([1]; then 2.5 μM 23 for 24 h): partially reversed

COC(=O)C[C@H](NC(=O)[C@H](C)NC(=O)[C@@H](NC(=O)OCc1ccccc1)C(C)C)C(=O)CF [Z-VAD-FMK] (Cbz-Val-Ala-Asp(OMe)-CH2F)
effect on 23-induced cell morphological changes and cell viability ([1]; then 2.5 μM 23 for 24 h, MTT): markedly blocked | effect of caspase inhibitors on the effects of 23 on cell viability ([1]; then 2.5 μM 23 for 24 h): partially reversed | effect on the changes in MMP caused by 23 [10]: no effect | effect on the changes in ROS caused by 23 ([9]; HepG2, 10 μM pretreated 2 h): no effect
